Measured values from ChEMBL document CHEMBL3751738, “Structure-based design and biological evaluation of novel 2-(indol-2-yl) thiazole derivatives as xanthine oxidase inhibitors” (Bioorg Med Chem Lett, 2016).
pIC50: −log10 of the molar value.

Key:
[1] = Cmax in Sprague-Dawley rat at 10 mg/kg, po; format: ADME, organism-based; design: dose 10 mg/kg, route oral; details: in vivo
Method in brief: (§1)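 Single oral dose of 10 mg/kg given to SD rats. Plasma Cmax, Tmax, AUC0–last, AUC0–infinity and t1/2 were determined, n = 3.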

[2] = Half life in rat liver microsomes; format: ADME
[3] = Inhibition of butter milk xanthine oxidase (unknown origin) assessed as initial velocity of uric acid formation pre-incubated for 3 mins by spectrophotometry analysis
Method in brief: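 Buttermilk xanthine oxidase diluted to 0.05 U/mL in 50 mM phosphate buffer. Compounds at several concentrations were added in phosphate buffer containing 10% DMSO and pre-incubated 3 min at room temperature. The reaction was started with xanthine solution (200 µM as added). Uric acid formation was read at 293 nm, with the linear rate over 5 min taken as initial velocity. % inhibition was calculated against the no-inhibitor rate, and IC50 derived.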

Rattus norvegicus = assay: Inhibition of oxonic acid-induced high uric acid level in Sprague-Dawley rat plasma at 10 mg/kg, po after 1 hr; format: functional
Method in brief: (§2)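 Hyperuricemia was induced in male SD rats (about 200 g) with potassium oxonate 300 mg/kg i.p., suspended in 0.8% carboxymethylcellulose. One hour later compounds were dosed orally in PEG400:ethanol (2:1), and blood was taken 1 h post-dose for plasma uric acid. Inhibition was scaled with the normal group as 100% and the oxonate control as 0%. Statistics used ANOVA with Dunnett's post-test.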

[4] = Plasma concentration in Sprague-Dawley rat at 10 mg/kg, po after 1 hr; format: ADME, organism-based; method in brief: as §2
[5] = Tmax in Sprague-Dawley rat at 10 mg/kg, po; format: ADME, organism-based; details: in vivo; method in brief: as §1
[6] = AUC (0 to infinity) in Sprague-Dawley rat at 10 mg/kg, po; format: ADME, organism-based; design: dose 10 mg/kg, route oral, time infinity; details: in vivo; method in brief: as §1
[7] = AUC (0 to last) in Sprague-Dawley rat at 10 mg/kg, po; format: ADME, organism-based; design: dose 10 mg/kg, route oral, time 0 - last; details: in vivo; method in brief: as §1
[8] = Half life in Sprague-Dawley rat at 10 mg/kg, po; format: ADME, organism-based; details: in vivo; method in brief: as §1

half-life [2] [h] | pIC50 [3] | Compound | inhibition in vivo at 10 mg/kg (Rattus norvegicus) [%] | other results
2.17 | 8.21 | Cc1nc(-c2cc3cc(OC(C)C)cc(C#N)c3[nH]2)sc1C(=O)O | 19 | Cmax [1]: 3750 ng/mL
3.67 | 8.05 | Cc1nc(-c2cc3cc(Oc4ccccc4)cc(C#N)c3[nH]2)sc1C(=O)O |  | 
2.96 | 8.03 | Cc1nc(-c2cc3cc(NC4CCCC4)cc(C#N)c3[nH]2)sc1C(=O)O |  | Cmax [1]: 300 ng/mL
14.6 | 8.44 | Cc1nc(-c2cc3cc(CNS(C)(=O)=O)cc([N+](=O)[O-])c3[nH]2)sc1C(=O)O | 0 | concentration at 1 h [4]: 17 ng/mL
1.5 | 8.03 | Cc1nc(-c2cc3cc(NCc4ccccc4)cc(C#N)c3[nH]2)sc1C(=O)O |  | 
4.69 | 7.84 | Cc1nc(-c2cc3cc(Oc4ccccc4)cc(Cl)c3[nH]2)sc1C(=O)O |  | 
1.61 | 6.68 | Cc1nc(-c2cc3cc(OCC(C)C)ccc3[nH]2)sc1C(=O)O |  | 
2.51 | 8.16 | Cc1nc(-c2cc3cc(N4CCCCC4)cc(C#N)c3[nH]2)sc1C(=O)O |  | Cmax [1]: 740 ng/mL
 | 6.28 | Cc1nc(-c2cc3cc(OCc4ccccc4)ccc3[nH]2)sc1C(=O)O |  | 
2.07 | 8.24 | Cc1nc(-c2cc3cc(OC4CCCC4)cc(C#N)c3[nH]2)sc1C(=O)O | 2.3 | Cmax [1]: 720 ng/mL
1.52 | 7.77 | Cc1nc(-c2cc3cc(Oc4ccccc4)cc(Br)c3[nH]2)sc1C(=O)O |  | 
0.402 | 8.15 | COc1cc([N+](=O)[O-])c2[nH]c(-c3nc(C)c(C(=O)O)s3)cc2c1 | 4 | concentration at 1 h [4]: 100 ng/mL
4.03 | 7.80 | Cc1nc(-c2cc3cc(Oc4ccccc4)cc([N+](=O)[O-])c3[nH]2)sc1C(=O)O | 7.1 | Cmax [1]: 3200 ng/mL
 | 6.10 | COc1ccc2[nH]c(-c3nc(C)c(C(=O)O)s3)cc2c1 |  | 
 | 7.50 | Cc1nc(-c2cc3cc(N)cc(C#N)c3[nH]2)sc1C(=O)O |  | 
1.94 | 6.63 | Cc1nc(-c2cc3cc(Oc4ccccc4)ccc3[nH]2)sc1C(=O)O |  | 
 | 5.66 | COc1ccc2cc(-c3nc(C)c(C(=O)O)s3)[nH]c2c1 |  | 
 | 6.32 | Cc1nc(-c2cc3ccc(OCC(C)C)cc3[nH]2)sc1C(=O)O |  | 
4.13 | 8.29 | Cc1nc(-c2cc3cc(OC(C)C)cc([N+](=O)[O-])c3[nH]2)sc1C(=O)O | 43 | Cmax [1]: 4940 ng/mL; Tmax [5]: 0.42 h; AUC(0-inf) [6]: 13100 ng·h/mL; AUC(0-t) [7]: 8230 ng·h/mL; half-life [8]: 3.45 h
 | 8.51 | Cc1nc(-c2ccc(OCC(C)C)c(C#N)c2)sc1C(=O)O [FEBUXOSTAT] | 60 | 
 | 8.28 | N#Cc1cc(-c2n[nH]c(-c3ccncc3)n2)ccn1 [TOPIROXOSTAT] |  | 

Compound | half-life [2] [h] | pIC50 [3] | inhibition in vivo at 10 mg/kg (Rattus norvegicus) [%] | other results
Oc1ncnc2[nH]ncc12 [ALLOPURINOL] |  | 5.43 |  | 
